A short description of series [1]: Total drug level in mdr1a-deficient mouse brain at 12 mg/kg/day administered through continuous minipump treatment for 3 days by UPLC-MS analysis. The series is classed as ADME, organism-based. Conditions: other: continuous minipump, read-out: Drug uptake. In outline: (§1)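 Drug was infused subcutaneously by osmotic minipump for 3 days to steady state, at 1 µl/h in mice and 10 µl/h in rats, with doses derived from body weight and delivery rate. Animals were decapitated. Plasma came from EDTA trunk blood spun at 5000 g for 10 min at 4 °C. Whole brain was homogenised 1:4 in 70% acetonitrile and the supernatant kept. Samples were protein-precipitated with internal standard and analysed by UPLC. n=3-5, mean ± SEM.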

Series [2] is described as follows: Percentage unbound in Crl:NMRI(Han) mouse brain at 1 uM after 5 hrs by equilibrium dialysis method. The series is classed as ADME, tissue-based. In outline: (§2)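 Equilibrium dialysis (12-14 kDa membrane) of plasma or brain homogenate from naïve male Sprague-Dawley rats or Crl:NMRI(Han) mice. Donor side spiked to 1 µM final; receiver phosphate buffer pH 7.4; 37°C for 5 h. Buffer phase quantified by LC-MS. Brain fu corrected for homogenate dilution to intact tissue. Mean of two independent determinations.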

A short description of series [3]: Total drug level in wild type Crl:CF1 mouse brain expressing Abcb1a mutant at 12 mg/kg/day administered through continuous minipump treatment for 3 days by UPLC-MS analysis. It counts as ADME, organism-based. Conditions: other: continuous minipump, read-out: Drug uptake. In outline:
as §1

A short description of series [4]: Unbound brain to plasma partition coefficient of the compound in mdr1a-deficient mouse at 12 mg/kg/day administered through continuous minipump treatment for 3 days. The series is classed as ADME, organism-based. The note with it: other: continuous minipump, read-out: K(p,uu,brain). In outline: (§3)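 Kp,uu = Cbrain,total × fu,brain / Cplasma,total × fu,plasma, using steady-state totals from 3-day subcutaneous minipump infusion. Free fractions came from equilibrium dialysis (12-14 kDa membrane) of naive Sprague-Dawley rat or NMRI mouse plasma or brain homogenate spiked to 1 µM final, against pH 7.4 phosphate buffer for 5 h at 37 °C, read by LC-MS and corrected for brain dilution. fu is the mean of two determinations.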

Series [5] is described as follows: Unbound brain to plasma partition coefficient of the compound in wild type Crl:CF1 mouse expressing Abcb1a mutant at 12 mg/kg/day administered through continuous minipump treatment for 3 days. The series is classed as ADME, organism-based. Conditions: other: continuous minipump, read-out: K(p,uu,brain). In outline: as §3
A short description of series [6]: Percentage unbound in Sprague-Dawley rat brain at 1 uM after 5 hrs by equilibrium dialysis method. The series is classed as ADME, tissue-based. In outline: as §2
(In equilibrium dialysis free small molecules cross a membrane that holds back macromolecules.)

The nature of series [7]: Total brain to plasma partition coefficient of the compound in mdr1a-deficient rat at 9 mg/kg/day administered through continuous minipump treatment for 3 days. Conditions: brain and plasma, other: continuous minipump. It counts as ADME, organism-based.
Series [8] can be described thus: Percentage unbound in Sprague-Dawley rat plasma at 1 uM after 5 hrs by equilibrium dialysis method. The series is classed as ADME, cell-free. In outline:
as §2

The nature of series [9]: Total brain to plasma partition coefficient of the compound in wild type Sprague-Dawley rat expressing Abcb1a at 9 mg/kg/day administered through continuous minipump treatment for 3 days. It counts as ADME, organism-based. Conditions: brain and plasma, other: continuous minipump.
A short description of series [10]: Total brain to plasma partition coefficient of the compound in wild type Crl:CF1 mouse expressing Abcb1a mutant at 12 mg/kg/day administered through continuous minipump treatment for 3 days. The series is classed as ADME, organism-based. Conditions: brain and plasma, other: continuous minipump. In outline:
(§4)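 Rats (SD-Abcb1a knockout or wild-type, 350-500 g) or mice (Crl:CF1-Abcb1a mutant or CF-1 background, 25-45 g) received drug by subcutaneous osmotic minipump (pump content as free base) for 3 days to steady state. After decapitation, trunk EDTA plasma and whole brain (homogenised 1:4 in 70% acetonitrile) were assayed by UPLC. Kp = total brain/total plasma concentration. n=3-5, mean ± SEM.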

A short description of series [11]: Total plasma concentration in mdr1a-deficient mouse at 12 mg/kg/day administered through continuous minipump treatment for 3 days by UPLC-MS analysis. The series is classed as ADME, organism-based. Conditions: other: continuous minipump. In outline: as §1
A short description of series [12]: Unbound brain to plasma partition coefficient of the compound in wild type Sprague-Dawley rat expressing Abcb1a at 9 mg/kg/day administered through continuous minipump treatment for 3 days. It counts as ADME, organism-based. Conditions: other: continuous minipump, read-out: K(p,uu,brain).
The nature of series [13]: Total plasma concentration in wild type Sprague-Dawley rat expressing Abcb1a at 9 mg/kg/day administered through continuous minipump treatment for 3 days by UPLC-MS analysis. The series is classed as ADME, organism-based. The note with it: other: continuous minipump. In outline:
as §1

Series [14] in a line: Total plasma concentration in mdr1a-deficient rat at 9 mg/kg/day administered through continuous minipump treatment for 3 days by UPLC-MS analysis. The series is classed as ADME, organism-based. The note with it: other: continuous minipump. In outline:
as §1

Series [15] can be described thus: Total plasma concentration in wild type Crl:CF1 mouse expressing Abcb1a mutant at 12 mg/kg/day administered through continuous minipump treatment for 3 days by UPLC-MS analysis. The note with it: other: continuous minipump. It counts as ADME, organism-based. In outline: as §1
Series [16] is described as follows: Total brain to plasma partition coefficient of the compound in mdr1a-deficient mouse at 12 mg/kg/day administered through continuous minipump treatment for 3 days. The series is classed as ADME, organism-based. Conditions: other: continuous minipump. In outline: as §4
A short description of series [17]: Percentage unbound in Crl:NMRI(Han) mouse plasma at 1 uM after 5 hrs by equilibrium dialysis method. It counts as ADME, cell-free. In outline:
as §2

A short description of series [18]: Total drug level in mdr1a-deficient rat brain at 9 mg/kg/day administered through continuous minipump treatment for 3 days by UPLC-MS analysis. The note with it: other: continuous minipump, read-out: Drug uptake. The series is classed as ADME, organism-based. In outline: as §1
A short description of series [19]: Unbound brain to plasma partition coefficient of the compound in mdr1a-deficient rat at 9 mg/kg/day administered through continuous minipump treatment for 3 days. The series is classed as ADME, organism-based. Conditions: other: continuous minipump, read-out: K(p,uu,brain).
A short description of series [20]: Total drug level in wild type Sprague-Dawley rat brain expressing Abcb1a at 9 mg/kg/day administered through continuous minipump treatment for 3 days by UPLC-MS analysis. The series is classed as ADME, organism-based. Conditions: other: continuous minipump, read-out: Drug uptake. In outline:
as §1

As a reminder, the fraction unbound is the share of the substance not bound to proteins or other matrix. A low value points to extensive binding. In general, Kp refers to the ratio of the level in a tissue or fluid to that in plasma or blood.

Regarding `COc1ccc(C(CN(C)C)C2(O)CCCCC2)cc1.Cl` (stereo not given) [VENLAFAXINE HYDROCHLORIDE], the concentration at 72 h in series [1] was 828 ng/g; in series [3] it was 403 ng/g; in series [11], 105 ng/mL; in series [13], 50 ng/mL; in [14], 63 ng/mL; in series [15] it was 85 ng/mL. Also, the concentration at 72 h in series [18] is 389 ng/g; in series [20], 158 ng/g. Moreover, the fraction unbound at 5 h, 1 µM in series [2] was 0.18; in series [6], 0.092; in series [8], 0.64; in series [17], greater than 0.99. The Kp uu at 72 h amounted to 1.4 in series [4], 0.86 in series [5], 0.45 in [12] and 0.89 in series [19]. Also, the Kp at 72 h in [7] came to 6.3; in series [9] it was 3.3; in series [10] it was 4.7; in series [16] it was 8.3.

These data come from ChEMBL document CHEMBL3525946, “Species comparison of in vivo P-glycoprotein-mediated brain efflux using mdr1a-deficient rats and mice” (Drug Metab Dispos, 2012).
